Measured values gathered from unrelated publications.
Each line is one published result; the experiments were not run side by side.
Target: Serine/threonine-protein kinase pim-2 (PIM2, Homo sapiens, UniProt Q9P1W9)

For `O=C1NC(c2ccccn2)Sc2ccccc21` (stereo not shown), the remaining binding was 88% (cell-free assay; competition with immobilised ligand; 1 µM).
`FC(F)(F)Oc1cccc(-c2cnc3ccc(-c4ccncc4)nn23)c1` gave an activity vs control of 83% (enzyme activity; inhibitor; radiometric; 5 µM).
With `Cc1nccc(COC(=O)N2C[C@@H]3[C@@H](CNC(=O)c4ccc5[nH]nnc5c4)[C@@H]3C2)n1` the remaining binding was 0% (cell-free assay; competition with immobilised ligand; 1 µM).
For `COc1cc(Cl)c(C(=O)N[C@@H](CN[C@H]2CC[C@@H](N)CC2)Cc2ccc(C#N)cc2)cc1-c1ccc(CN[C@H](C)c2ccc(C)cc2)o1`, the remaining activity was 92% (enzyme activity; inhibitor; 1 µM).
For `C#Cc1cccc(Nc2ncnc3cc(OCCOC)c(OCCOC)cc23)c1`, the remaining signal was 97.9% (cell-free assay; 0.5 µM).
The inhibition of `CCCS(=O)(=O)Nc1ccc(F)c(C(=O)c2c[nH]c3ncc(-c4ccc(Cl)cc4)cc23)c1F` is reported as < 10% (enzyme activity; inhibitor; 1 µM).
`FC(F)c1nc2ccccc2n1-c1nc(N2CCOCC2)nc(N2CCOCC2)n1` gave a remaining activity of 92% (enzyme activity; inhibitor; 10 µM).
With `CC(C)(C)c1nc2c(s1)c1nc(N)ncc1c1ccc(NS(=O)(=O)c3c(F)cccc3F)c(F)c12` the remaining activity was 81% (enzyme activity; inhibitor; radiometric; 1 µM).
With `Cc1sc(C(=O)NC2COC2)cc1-n1cc(NC(=O)Nc2c(F)cccc2Cl)cn1` the remaining activity was 96.5% (enzyme activity; inhibitor; 10 µM).
For `CC(C)(O)[C@H]1CC[C@H](Nc2ccc3ncc(-c4cccc(C(F)(F)F)c4)n3n2)CC1`, the remaining activity was 29.8% (enzyme activity; inhibitor; 1 µM).
`O=C(Nc1cnn(-c2csc(C(=O)NC3COC3)c2)c1)Nc1c(F)cccc1Cl` gave a remaining activity of 129% (enzyme activity; inhibitor; 5 µM).
For `COc1cc(/C=C/C(=O)CC(=O)/C=C/c2ccc(O)c(OC)c2)ccc1O`, the activity vs control was 74% (enzyme activity; inhibitor; 1 µM).
`CCC(=O)N[C@H]1CC[C@@H](C(=O)N(C)c2ccc(-c3nc4ccccc4o3)cc2)C1` has a remaining binding of 100% (cell-free assay; competition with immobilised ligand; 1 µM).
With `Nc1ncnc2occ(-c3ccc(NC(=O)Nc4cc(C(F)(F)F)ccc4F)cc3)c12` the remaining signal was 100% (cell-free assay; inhibitor; 20 µM).
`CC/C(=N\NC(=O)NCc1cccc(O)c1)c1ccc(O)c(C)c1O` gave an inhibition of -5% (enzyme activity; inhibitor; 0.1 µM).
`COc1cc2ncnc(Nc3ccc(Oc4ccccc4)cc3C)c2cc1OC` has an inhibition of -2% (enzyme activity; inhibitor; 1 µM).
`CO[C@@H](C)c1c(Nc2ccc([C@H](N(C)C(=O)C3CCS(=O)(=O)CC3)C(F)(F)F)cc2)cnc2cc(Cl)nn12` has a remaining binding of 100% (cell-free assay; competition with immobilised ligand; 1 µM).
For `O=C(CSc1nc2nccnc2c(=O)n1CCc1ccccc1)Nc1nccs1`, the inhibition was -5% (enzyme activity; inhibitor; 10 µM).
For `Cc1c(NC(=O)c2cc(C(N)=O)nc3cc(F)ccc23)c(C(F)(F)F)nn1Cc1ccc(C#N)cc1`, the remaining binding was 94% (cell-free assay; competition with immobilised ligand; 1 µM).
`Cc1ccc(Nc2nccc(N(C)c3ccc4c(C)n(C)nc4c3)n2)cc1S(N)(=O)=O` gave a remaining activity of 101% (enzyme activity; inhibitor; 0.5 µM).
With `CNC(=O)c1cc(Oc2ccc(NC(=O)Nc3ccc(Cl)c(C(F)(F)F)c3)cc2)ccn1` the inhibition was 6% (enzyme activity; inhibitor; 0.3 µM).
`Cn1nc(C(F)(F)F)cc1-c1cnc(N2CCc3cc(S(=O)(=O)Nc4c(F)cc(Cl)cc4F)cc(N4CCCC4=O)c32)nc1` gave a remaining binding of 100% (cell-free assay; competition with immobilised ligand; 1 µM).
`Cc1ccc(NC(=O)c2ccc(CN3CCN(C)CC3)cc2)cc1Nc1nc(-c2cccnc2)cs1` has a remaining signal of 118% (cell-free assay; 0.5 µM).
For `CS(=O)(=O)N1CCCC(NC(=O)[C@H](CCC2CCCCC2)NC(=O)c2ccc(CNc3ncnc4c3nnn4-c3ccccc3)cc2)C1` (stereo partly shown), the remaining binding was 88% (cell-free assay; competition with immobilised ligand; 0.1 µM).
With `O=C1Nc2ccc(Cl)cc2C1=Cc1cc(Cl)c(O)c(Cl)c1` the remaining signal was 48.6% (cell-free assay; 0.5 µM).
`CCCOc1ccc(OC)c(F)c1C(=O)c1ccc(C(=O)N[C@@H]2CNC[C@H]2NC(=O)c2ccc3[nH]ncc3c2)cc1` gave a remaining activity of 101% (enzyme activity; inhibitor; 10 µM).
`COc1cc(Nc2cnc(C#N)c(O[C@H](C)CN(C)C)n2)ncc1-c1cnn(C)c1` has a remaining activity of 98% (enzyme activity; inhibitor; radiometric; 1 µM).
With `CCOc1cc(-c2nncn2C)ccc1Nc1ncc2cc(C)nc(NCC(C)(C)C)c2n1` the inhibition was < 15% (enzyme activity; inhibitor; FRET; 1 µM).
`Nc1nc(NC2CCCCC2)sc1C(=O)c1ccccc1` has a remaining activity of 94% (enzyme activity; inhibitor; 10 µM).
`Cc1ccc(NC(=O)c2ccc(C)c(C(F)(F)F)c2)cc1C#Cc1nn(C2CCC(O)CC2)c2ncnc(N)c12` (stereo not shown) gave a remaining signal of 112% (cell-free assay; 10 µM).
`O=c1nc(-c2ccccn2)sc2ccccc12` has a remaining binding of 97% (binding; competition with immobilised ligand; 1 µM).
